Compound activity deposited in PubChem BioAssay by Sanford-Burnham Center for Chemical Genomics.
APJ ag: activates the human apelin receptor APJ; CHO-K1 APJ PathHunter beta-arrestin, luminescence; 0% DMSO wells, 100% apelin; activation, % at 20 µM; actives 0.11% (n = 330,000); AID 2520;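 active = activation more than six SD over the plate average, tested at 20 µM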;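 also: 0% = DMSO alone and 100% = apelin-13 at 10 nM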
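Assay system – PathHunter CHO-K1 APJ (AGTRL-1) beta-arrestin reporter cells · Compound – one dose, 20 µM compound, 1% DMSO · Timing – compound 90 min 25 °C, reagent 1 h · Measured by – luminescence from split beta-galactosidase complementation, Galacton Star/Emerald II substrate · Measure – beta-arrestin recruitment to APJ as agonist activity, luminescent signal · Benchmarks – DMSO vs Apelin-13 10 nM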
CCR6 antag: CCR6 (human) receptor antagonism | AID 493098 | actives 0.49% (n = 340,000) | inhibition, % at 20 µM | CHO-K1 CCR6 PathHunter beta-arrestin, luminescence, CCL20-stimulated | P51684;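 active = compounds whose inhibition of the agonist-driven luminescence signal at 20 µM reaches about 50%, limit read from the data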;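 also: cells stimulated with CCL20 at 14 nM final; plate controls were DMSO with CCL20 for no effect and DMSO without agonist for full effect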
Target sequence (P51684 whole entry, looked up): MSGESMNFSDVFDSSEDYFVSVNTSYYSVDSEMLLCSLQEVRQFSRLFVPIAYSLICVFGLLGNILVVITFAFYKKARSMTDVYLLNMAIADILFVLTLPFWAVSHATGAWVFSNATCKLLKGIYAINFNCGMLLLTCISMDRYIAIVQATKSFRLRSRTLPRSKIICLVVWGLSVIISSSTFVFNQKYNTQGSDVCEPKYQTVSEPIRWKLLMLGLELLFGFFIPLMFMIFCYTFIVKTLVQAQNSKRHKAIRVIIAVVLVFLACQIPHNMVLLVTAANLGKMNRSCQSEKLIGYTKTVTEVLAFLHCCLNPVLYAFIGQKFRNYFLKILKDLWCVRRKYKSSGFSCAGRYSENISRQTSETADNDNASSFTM
EBI2 antag: blocks human EBI2 receptor beta-arrestin signaling; inhibition, % at 5 µM; EBI2 beta-arrestin recruitment, luminescence, 7a,25-OHC stimulated; actives 0.81% (n = 360,000); in the data active = inhibition above about 38%;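 also: enzyme fragment complementation signal reports receptor beta-arrestin coupling in cells; 0% = agonist plus DMSO wells and 100% = wells without agonist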
Target sequence (P32249 whole entry, looked up, the tested form may be a part): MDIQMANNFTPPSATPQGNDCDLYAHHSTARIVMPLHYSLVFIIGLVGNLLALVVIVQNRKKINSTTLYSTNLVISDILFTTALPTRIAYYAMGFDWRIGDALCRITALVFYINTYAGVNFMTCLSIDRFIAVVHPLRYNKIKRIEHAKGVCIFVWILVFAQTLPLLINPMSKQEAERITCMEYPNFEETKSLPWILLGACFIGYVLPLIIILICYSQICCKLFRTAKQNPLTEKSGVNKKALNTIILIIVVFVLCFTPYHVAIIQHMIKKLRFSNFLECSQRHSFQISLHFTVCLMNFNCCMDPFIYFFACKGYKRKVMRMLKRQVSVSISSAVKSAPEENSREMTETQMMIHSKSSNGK
APJ antagonist: APJ receptor antagonism | AID 2521 | CHO-K1 APJ beta-arrestin complementation, luminescence | P35414 | inhibition, % at 20 µM | actives 0.32% (n = 330,000);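 active = inhibition above about 40% at 20 µM, limit read from the data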;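 also: cells challenged with 10 nM apelin-13 agonist together with compound; plate controls were apelin-13 plus DMSO wells for no effect and DMSO wells lacking apelin-13 for full effect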
CXCR6 block: inhibitors of human CXCR6 receptor; O00574; CHO-K1 PathHunter CXCR6 beta-arrestin, luminescence; inhibition, % at 20 µM; actives 0.36% (n = 360,000); AID 602244; in the data active = inhibition above about 34%, passing the limit was not always enough;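 also: antagonist mode with CXCL16 agonist at 10 nM final; 0% = 10 nM CXCL16 with DMSO and 100% = unstimulated wells without agonist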
APJ antag confirm: APJ receptor antagonism confirmation | APJ beta-arrestin recruitment, luminescence, antagonist mode | shares compounds with APJ antagonist | actives 66% (n = 950) | inhibition, % at 20 µM | AID 2766; in the data active = inhibition above about 50%
CXCR6 antag conf: CXCR6 antagonism confirmation, single concentration; actives 65% (n = 700); inhibition, % at 20 µM; AID 602409; shares compounds with CXCR6 block; CHO-K1 CXCR6 PathHunter beta-arrestin, luminescence;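 active = mean inhibition over four retests above 40%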;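 also: receptor stimulated with 10 nM CXCL16 agonist; beta-galactosidase fragment complementation upon beta-arrestin recruitment to receptor; plate controls were CXCL16 plus DMSO for no effect and DMSO without CXCL16 for full effect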
EBI2 antag conf: EBI2 (human) antagonism, single concentration confirmation; shares compounds with EBI2 antag; EBI2 beta-arrestin luminescence, 7a,25-OHC antagonism; inhibition, % at 5 µM; actives 29% (n = 2,400); AID 651997;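 active = inhibition of at least 50%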
EBI2 ag: EBI2 agonism counter-screen; shares compounds with EBI2 antag; EBI2-expressing cells, agonist mode, luminescence, 60 min; 0% vehicle, 100% 7α,25-dihydroxycholesterol control; activation, % at 5 µM; 2,400 tested, under 10 active;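 active = activation of at least 50%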
bGal counter: inhibits E. coli beta-galactosidase, counter-screen for EBI2 antagonists. actives 1% (n = 2,400). inhibition, % at 5 µM. purified beta-galactosidase, luminescent Galacton Star, 15 min. shares compounds with EBI2 antag. AID 652176;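 active = replicate-average signal at least 3 plate SD below neutral wells, shown as high inhibition, flagging enzyme-inhibiting false positives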;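 also: 0% = DMSO wells with enzyme and 100% = wells lacking enzyme; higher means stronger loss of beta-gal luminescence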
* marks the source's active call; other numbers are inactive results; nt = no result shown. Compounds with a hit are over-represented: about 1.5% of the library has one in this group of screens.

SMILES | APJ ag | CCR6 antag | EBI2 antag | APJ antagonist | CXCR6 block | CXCR6 antag conf | others
Cc1ccccc1OCCC(=O)N1CCN(S(=O)(=O)c2ccc(F)cc2)CC1 | 5 | 0 | 29 | 7 | 1 | nt
CCNC(=O)C1(C)CCCN(C(=O)c2ccc(C(F)(F)F)nc2C)C1 (stereo not drawn) | nt | nt | 2 | nt | 4 | nt
CC1CCN(c2nc(/C=C/c3ccccc3)nc3ccccc23)CC1 | -1 | 17 | 4 | -1 | -6 | nt
CCc1nc2ccc(C(=O)Nc3ccc(C(N)=O)cc3)cn2c1N(CCC(C)C)CCN(C)C | nt | nt | -11 | nt | -4 | nt
C/C(=N\NC(=O)c1cc2ccccc2cc1O)c1ccccn1 | -20 | 20 | 50* | 44* | 18 | nt | APJ antag confirm=30;EBI2 antag conf=76*;EBI2 ag=-2;bGal counter=-2
COc1cc(C(=O)NCCc2c[nH]c3ccccc23)ccc1OCc1c(C)noc1C | 5 | 8 | 61* | -13 | -5 | nt | EBI2 antag conf=49;EBI2 ag=0;bGal counter=-19
O=C1C(Cc2ccccc2)Nc2ncnc(N3CCN(c4ccccc4)CC3)c2N1Cc1ccc(Br)cc1 (stereo not drawn) | -12 | 87* | 75* | 82* | 74* | 79* | APJ antag confirm=118*;EBI2 antag conf=71*;EBI2 ag=-4;bGal counter=41*
CCC/C=C/c1ccc(CN2C(C)C(=O)N(Cc3cn(CCOCOC)nn3)CCS2(=O)=O)cc1 (stereo not drawn) | nt | nt | 4 | nt | 42* | 7
Cc1ccc(C(=O)N2CCN(c3ccc4c(c3)C3CC4CCN3C(=O)OCc3ccccc3)CC2)cc1 (stereo not drawn) | nt | nt | 33 | nt | 14 | nt
O=C(N/N=C(\c1ccccc1)c1cccnc1)c1cccc(F)c1 | -17 | 101* | 21 | 70* | 83* | 94* | APJ antag confirm=88*
COC(=O)c1ccc2c(c1)C(C)(C)C(/C=C/c1ccccc1O)=[N+]2C | 1 | 89* | 16 | 63* | 68* | 93* | APJ antag confirm=124*
CCS(=O)(=O)c1ncc(Cl)c(C(=O)Nc2ccc(S(=O)(=O)N3CCCC(C)C3)cc2)n1 (stereo not drawn) | -8 | 94* | 50* | 78* | 87* | 78* | APJ antag confirm=104*
COC1=CC(=O)OC(c2cccc([N+](=O)[O-])c2)C1 (stereo not drawn) | nt | nt | -8 | nt | nt | nt
CCCCn1nnnc1C(c1cc2ccccc2o1)N(Cc1ccccc1)Cc1ccccc1 (stereo not drawn) | nt | nt | 5 | nt | 15 | nt
O=C1CN(C(=O)c2cccc([N+](=O)[O-])c2)CC(=O)N1 | 3 | 5 | -11 | 7 | 0 | nt
O=C(c1cccc(C(=O)N2CCC(O)(c3ccccc3)CC2)c1)N1CCC(O)(c2ccccc2)CC1 | -3 | 1 | -9 | -10 | -2 | nt
O=C1CCCN1CCCNc1nc(NCc2cccs2)nc2ccsc12 | nt | nt | -7 | nt | -15 | nt
CCC1CCCCN1S(=O)(=O)c1ccc(NC(=O)c2nc(S(C)(=O)=O)ncc2Cl)cc1 (stereo not drawn) | -7 | 98* | 11 | 60* | 88* | 82* | APJ antag confirm=92*
C/C(=N\NC(=O)c1ccc(F)cc1)c1ccccn1 | -11 | 80* | 64* | 60* | 72* | 86* | APJ antag confirm=87*;EBI2 antag conf=84*;EBI2 ag=-2;bGal counter=-10
Cc1cccc(N=Nc2ccc(O)c3ncccc23)c1 | -12 | 33 | 32 | 42* | 37 | nt | APJ antag confirm=83*
CC(C(=O)NCc1ccco1)n1nc(-c2ccccc2)c2cc(Cl)ccc21 (stereo not drawn) | -4 | 8 | 14 | 2 | 2 | nt
COc1ccccc1C(=O)NNC(=S)NC(=O)c1cccs1 | -6 | nt | 3 | 42* | 53* | 58* | APJ antag confirm=68*
CN1CCN(C(=O)/C=C/c2c(F)cccc2Cl)CC1 | -3 | -11 | -6 | 13 | 0 | nt
Cn1c(=O)n(C)c2cc([N+](=O)[O-])c(N3CCN(C(=O)c4cccc(Cl)c4)CC3)cc21 | -13 | 65* | 27 | 53* | 52* | 46* | APJ antag confirm=84*
Cc1cc(C(=O)NNc2ccc(Cl)cc2)no1 | -6 | 18 | 13 | 24 | 8 | nt
SMILES | APJ ag | CCR6 antag | EBI2 antag | APJ antagonist | CXCR6 block | CXCR6 antag conf | others
COc1cccc(-c2nnc(NC(=O)c3ccc(Cl)s3)o2)c1 | -4 | nt | -6 | 20 | 55* | 46*
Cc1ccc(CS(=O)(=O)c2ncc(Cl)c(C(=O)Nc3ccc(OC(F)F)cc3)n2)cc1 | -5 | 71* | 43 | 42* | 76* | 67* | APJ antag confirm=52*
Cc1cc([N+](=O)[O-])ccc1NC(=S)NC(=O)C(c1ccccc1)c1ccccc1 | -11 | 53* | 19 | 42* | 35 | nt | APJ antag confirm=52*
CC(=O)Nc1cccc(OCC(O)Cn2cnc3ccccc32)c1 (stereo not drawn) | -2 | -12 | -8 | -7 | 2 | nt
CCCOc1cccc(-c2cc(C(=O)N/N=C/c3ccccn3)c3ccccc3n2)c1 | -12 | 70* | 48* | 48* | 57* | 46* | APJ antag confirm=54*;EBI2 antag conf=61*;EBI2 ag=0;bGal counter=2
O=C(Nc1cccc(N2C(=O)C=CC2=O)c1)c1cccs1 | -2 | nt | 17 | -7 | 77* | 19
CN(CCO)c1cc(Sc2nc3ccccc3s2)c2nonc2c1[N+](=O)[O-] | -9 | 113* | 25 | 97* | 99* | 109* | APJ antag confirm=107*
CC(C)n1c(=O)c2ccccc2n1Cc1cn(Cc2cccs2)nn1 | nt | nt | -3 | nt | 2 | nt
O=C(O)CCN1C(=O)/C(=C/c2ccc(-c3nc4ccccc4s3)o2)SC1=S | -5 | 22 | -1 | -6 | 32 | nt
Cc1ccc(CN2C(=O)C(Cc3ccccc3)Nc3ncnc(N4CCN(c5ccccc5)CC4)c32)cc1 (stereo not drawn) | -21 | 80* | 60* | 74* | 74* | 72* | APJ antag confirm=111*;EBI2 antag conf=62*;EBI2 ag=-3;bGal counter=37*
Cc1cc(C)c2[nH]c(O)c(N=NC(=S)NCC3CCCO3)c2c1 (stereo not drawn) | 2 | 22 | 7 | 23 | 18 | nt
OC(c1cccc(Cl)c1)c1nc(-c2ccoc2)cs1 (stereo not drawn) | nt | nt | 13 | nt | 0 | nt
